# Sampled rows, rich in hits. Any-hit rate of the full collection: about 2.2%.
# IEC-6 cytotox – cytotoxicity in IEC-6 intestinal epithelial cells, primary screen, cytotoxicity control for KLF5 inhibitor project, cell-based, luminescence | IEC-6 cytotoxicity, luminescence viability | inhibition, % at 5 µM | 290,000 compounds, 0.78% hits | AID 1825, 2009;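 note: 0% = plate median of test compound wells and 100% = cytotoxic reference compound wells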
# APP transl inh – inhibitors of APP translation via 5'UTR reporter, primary screen, APP 5'UTR luciferase, SH-SY5Y cells. SH-SY5Y APP 5'UTR-luciferase reporter, luminescence. inhibition, % at 2 µM. 190,000 compounds, 0.82% hits. AID 1285, 2008;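 active = inhibition above a set limit, derived from the sample mean plus 3 SD, cut at about 45% in these data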
# Ba/F3 V617F tox – reduced viability of JAK2V617F-dependent Ba/F3 cells, primary screen, JAK2V617F inhibitor project, cell-based, Ba/F3 EpoR-JAK2V617F, luminescence; ATP luminescence; inhibition, % at 5.6 µM; 220,000 compounds, 1.1% hits; AID 1446, 2008;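 active = inhibition above the campaign mean plus 3 SD over all tested compounds, cut at about 24% in these data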;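 note: cytokine-independent growth of Ba/F3 cells driven by EpoR plus mutant JAK2; 0% = DMSO-treated cells and 100% = JAK inhibitor I control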
# MT stabilize HCS – microtubule stabilizers in HeLa cells, primary screen, imaging, high-content imaging. HeLa tubulin immunostaining HCS, 24 h; share of cells brighter than vehicle mean+2SD. % tubulin-high responders, % at 10 µM. 200,000 compounds, 0.83% hits;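 active = plate Z-score above 3 for both tubulin-high and condensed-nucleus cell shares, with cell loss under 80%, at 10 µM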;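 note: anti alpha tubulin signal scored within the nucleus-defined area of each cell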
# BaF3 tox – parental Ba/F3 cell viability inhibition, counter-screen for JAK2V617F inhibitor project, murine pro-B, CellTiter-Glo luminescence | 220,000 compounds, 1.1% hits | CellTiter-Glo ATP luminescence | AID 1486, 2009 | inhibition, % at 5.6 µM;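 active = inhibition above a per-campaign cutoff, the mean inhibition of all tested compounds plus 3 SD, cut at about 27% in these data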;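 note: 0% = DMSO wells and 100% = JAK Inhibitor I control wells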
# b-catenin transl – modulators of beta-catenin nuclear translocation, primary screen, imaging, HeLa cells, immunofluorescence, high-content; AID 1665, 2009; 190,000 compounds, 0.3% hits; nuclear translocation activity, % at 5 µM;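 active = nuclear translocation activity above 50% at 5 µM, with a well cell count of 50 or more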;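 note: per-cell ratio of nuclear to cytoplasmic median beta-catenin stain intensity; plate controls were DMSO negative control for no effect and GSK-3 inhibitor IX positive control for full effect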
#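 test system = HeLa cells, endogenous beta-catenin | dosing = single 5 µM dose plus 0.02–20 µM confirmation series | times = compound treatment 24 h, 37°C, 5% CO2 | technique = beta-catenin immunofluorescence imaging with DAPI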
# IEC-6 cytotox cf – cytotoxic compounds in IEC-6 epithelial cells, confirmation, cytotoxicity control, cell-based, luminescence; AID 1907, 2009; shares compounds with IEC-6 cytotox; inhibition, % at 5 µM; IEC-6 rat intestinal epithelial viability; 1,900 compounds, 63% hits;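 note: 0% = vehicle and 100% = reference cytotoxic drug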
# Numbers without * were called inactive; . = not tested or not shown. Cut-off read from the data, not from the text of the source, unless noted: active = inhibition above about 22%; inactive = the rest.
SMILES,IEC-6 cytotox,APP transl inh,Ba/F3 V617F tox,MT stabilize HCS,BaF3 tox,b-catenin transl,IEC-6 cytotox cf
Cc1nnc(N/N=C/c2ccc(-c3ccccc3F)o2)n1N,102*,-36,5,3,8,-2,5
CCCOc1ccccc1C1CC(=O)NC2=C1C(=O)CCC2 (centres undefined),37*,21,18,55,28*,97*,33*
COc1ccc(/C=N/NC(=O)c2ccccc2O)cc1Cn1cc([N+](=O)[O-])cn1,-5,.,-3,.,-2,1,.
CC(=O)c1cc2c(cc1NC(=O)CN1Cc3ccccc3C1=O)OCO2,3,.,.,.,.,.,.
Cc1cc2ncn(-c3ncccc3[N+](=O)[O-])c2cc1C,-1,.,.,.,.,.,.
C/C(=N\NC(=O)c1cc(C2CC2)nc2ccccc12)c1ccc(O)cc1O,51*,.,.,.,.,.,43*
CCC(C)n1c(SCC(=O)NC(=O)c2cccn2C)nc2ccccc2c1=O (centres undefined),33*,-14,4,5,3,0,29*
COc1ccc2c(c1)C=C([C@@H]1C[C@H]3CN(c4ccccc4)C(=O)[C@]34CCCN14)CO2,87*,-3,99*,2,101*,2,1
CCOC(=O)c1[nH]c2c(c1C)C(=O)CC(c1ccc(F)cc1)C2 (centres undefined),42*,92*,56*,9,56*,76*,60*
COc1ccc(C(=O)N/N=C/c2ccc(OC)c(COc3ccc(F)cc3)c2)cc1,5,.,.,.,.,.,.
CCOC(=O)c1ccc(NC(=O)CCn2nnc3ccccc32)cc1,2,2,1,3,3,-2,.
COc1ccc(OC)c(Nc2cc(C)c3ccccc3n2)c1,2,.,.,.,.,.,.
Cc1cc(C)cc(NS(=O)(=O)c2ccc3c(c2)c(=O)n(C)c(=O)n3C)c1,35*,15,49*,2,67*,0,33*
COc1ccc(-c2nn(-c3ccccc3)cc2/C=N/NC(N)=S)cc1OC,72*,95*,82*,27*,82*,.,62*
O=c1[nH]n(Cc2ccccc2)c(=O)c2ccccc12,31*,-3,3,1,6,1,38*
CC(OC(=O)CSc1ccc(F)cc1)C(=O)NC1(C#N)CCCCC1 (centres undefined),3,.,.,.,.,.,.
Cc1cccc(N2CCN(C(=O)c3c(-c4ccccc4)noc3C)CC2)c1C,72*,.,.,.,.,.,45*
COc1ccccc1CNS(=O)(=O)c1ccc(-c2cnc(C3CC3)o2)cc1,69*,.,.,.,.,.,54*
COc1cc(CNCCN2CCOCC2)ccc1OCc1ccc(Cl)cc1,2,-4,-1,2,4,.,.
CCOc1ccccc1C1CC(=O)Nc2cc3c(cc21)OCCO3 (centres undefined),66*,14,80*,14,78*,1,54*
CC(=O)C1=NN(c2ccccc2)C(c2ccc3c(c2)OCO3)N1c1ccc(N2CCOCC2)cc1 (centres undefined),-4,-7,1,3,0,.,.
CCc1ccccc1N(C)S(=O)(=O)c1ccc(-c2cc(C)no2)s1,47*,.,.,.,.,.,18
COc1ccc(NC(=S)NNC(=O)c2ccccc2OC(F)F)cc1,39*,26,76*,36*,55*,16,23*
OC1(c2cccs2)CN(c2ccccc2)C2=[N+]1CCCC2 (centres undefined),-1,-8,0,6,8,-1,.
C(#Cc1ccc(C#CCN2CCCC2)cc1)CN1CCCC1,2,-2,5,4,8,-1,.
SMILES,IEC-6 cytotox,APP transl inh,Ba/F3 V617F tox,MT stabilize HCS,BaF3 tox,b-catenin transl,IEC-6 cytotox cf
COc1ccccc1/C=C/C=N/NC(=O)c1cccs1,-2,.,-2,.,-1,0,.
O=C(NCCc1ccccc1)C1CCN(S(=O)(=O)N2CCOCC2)CC1,2,.,.,.,.,.,.
Cc1ccc2c(CN(C)Cc3ccccc3)cc(=O)oc2c1C,55*,.,.,.,.,.,33*
Cc1cccc(C(=O)Nc2c(C(=O)N(C)C)cnn2-c2ccccc2)c1,7,.,.,.,.,.,.
Cc1ccc(C(=O)CSc2nc3ccccc3c(=O)[nH]2)cc1,14,-24,-2,1,0,.,.
COc1cc2ncnc(NCc3cccc(F)c3F)c2cc1OC,35*,.,.,.,.,.,28*

# Screening results: PubChem, several laboratories
